Measured values reported in ChEMBL document CHEMBL1932986, “Synthesis and in vitro antimycobacterial activity of compounds derived from (R)- and (S)-2-amino-1-butanol - The crucial role of the configuration” (Eur J Med Chem, 2012).
Converted amounts (≈) assume the structure as drawn. The source made the active and inactive calls. No cut-off for these calls is given here.

Columns and labels:
Format in all cases: functional
Saccharomyces cerevisiae = assay: Antifungal activity against Saccharomyces cerevisiae ATCC 9763 at 50 mg/ml after 72 hrs by agar diffusion test; conditions: for zone of inhibition at 50000 µg/mL: ATCC 9763, 72 h, read-out: DIZ
Procedure, shortened: (§1)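 Agar diffusion: yeasts grown on yeast peptone dextrose agar and fungi on potato dextrose agar. Wells are filled with […] of compound solution in DMSO at various concentrations, and the clear-zone diameter is measured. Bracketed values give the lowest concentration (mg/ml) that produces a zone >11 mm. A first screen is run at 50 mg/ml.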

Bacillus cereus = assay: Antibacterial activity against Bacillus cereus ATCC 11778 at 50 mg/ml after 24 hrs by agar diffusion test; conditions: for zone of inhibition at 50000 µg/mL: ATCC 11778, 24 h, read-out: DIZ
Procedure, shortened: (§2)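 Agar diffusion: wells in agar filled with […] DMSO solution of compound at various concentrations; diameter of clear zone around application point measured. Bacteria grown 24 h at 37 °C on nutrient agar. Compounds first screened at 50 mg/ml; those active then tested at lower concentrations. Bracketed value = lowest concentration (mg/ml) giving zone >11 mm, reported only if activity retained at ≤1.25 mg/ml.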

Priestia megaterium = assay: Antibacterial activity against Bacillus megaterium NRRL 1353895 at 50 mg/ml after 24 hrs by agar diffusion test; conditions: for zone of inhibition at 50000 µg/mL: NRRL 1353895, 24 h, read-out: DIZ; procedure, shortened: as §2
Micrococcus luteus [1] = assay: Antibacterial activity against Sarcina lutea ATCC 9341 at 50 mg/ml after 24 hrs by agar diffusion test; conditions: for zone of inhibition at 50000 µg/mL: ATCC 9341, 24 h, read-out: DIZ
Procedure, shortened: (§3)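 Agar diffusion: bacteria grown 24 h at 37 °C on nutrient agar. Wells in the agar are filled with […] of compound solution in DMSO at various concentrations. The diameter of the clear zone around the application point is measured. Bracketed values give the lowest concentration (mg/ml) that produces a zone >11 mm. A first screen is run at 50 mg/ml.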

Micrococcus luteus [2] = assay: Antibacterial activity against Micrococcus luteus ATCC 9631 at 50 mg/ml after 24 hrs by agar diffusion test; conditions: for zone of inhibition at 50000 µg/mL: ATCC 9631, 24 h, read-out: DIZ; procedure, shortened: as §2
Escherichia coli = assay: Antibacterial activity against Escherichia coli ATCC 8739 at 50 mg/ml after 24 hrs by agar diffusion test; conditions: for zone of inhibition at 50000 µg/mL: ATCC 8739, 24 h, read-out: DIZ; procedure, shortened: as §2
Staphylococcus aureus = assay: Antibacterial activity against Staphylococcus aureus NRRL B 313 at 50 mg/ml after 24 hrs by agar diffusion test; conditions: for zone of inhibition at 50000 µg/mL: NRRL B 313, 24 h, read-out: DIZ; procedure, shortened: as §3
Acinetobacter johnsonii = assay: Antibacterial activity against Acinetobacter johnsonii ATCC 17909 at 50 mg/ml after 24 hrs by agar diffusion test; conditions: for zone of inhibition at 50000 µg/mL: ATCC 17909, 24 h, read-out: DIZ; procedure, shortened: as §2
Bacillus mycoides = assay: Antibacterial activity against Bacillus mycoides DSMZ 274 at 50 mg/ml after 24 hrs by agar diffusion test; conditions: for zone of inhibition at 50000 µg/mL: DSMZ 274, 24 h, read-out: DIZ; procedure, shortened: as §2
Bacillus subtilis = assay: Antibacterial activity against Bacillus subtilis ATCC 6633 at 50 mg/ml after 24 hrs by agar diffusion test; conditions: for zone of inhibition at 50000 µg/mL: ATCC 6633, 24 h, read-out: DIZ; procedure, shortened: as §2
Penicillium chrysogenum = assay: Antifungal activity against Penicillium chrysogenum CECT 2802 at 50 mg/ml after 72 hrs by agar diffusion test; conditions: for zone of inhibition at 50000 µg/mL: CECT 2802, 72 h, read-out: DIZ; procedure, shortened: as §1
Bacillus = assay: Antibacterial activity against Bacillus idosus B 241 at 50 mg/ml after 24 hrs by agar diffusion test; conditions: for zone of inhibition at 50000 µg/mL: B 241, 24 h, read-out: DIZ; procedure, shortened: as §2
Candida tropicalis = assay: Antifungal activity against Candida tropicalis ATCC 20336 at 50 mg/ml after 72 hrs by agar diffusion test; conditions: for zone of inhibition at 50000 µg/mL: ATCC 20336, 72 h, read-out: DIZ; procedure, shortened: as §1
[3] = tested on: Mycobacterium tuberculosis; assay: Antimycobacterial activity against Mycobacterium tuberculosis H37Rv after 45 days
Procedure, shortened: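 Canetti proportion method. Compound in DMSO is added to Löwenstein–Jensen egg medium before coagulation (30 min, 85 °C), tested at three levels plus a lower one where needed. Tubes are inoculated with H37Rv at 10⁵ cells/ml and incubated 45 days at 37 °C. Colony counts versus drug-free control give percentage inhibition.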

Structure (SMILES) | diameter of the inhibition zone (DIZ) (Saccharomyces cerevisiae) | zone of inhibition at 50000 µg/mL (Bacillus cereus) [mm] | diameter of the inhibition zone (DIZ) (Priestia megaterium) | diameter of the inhibition zone (DIZ) (Micrococcus luteus [1]) | diameter of the inhibition zone (DIZ) (Micrococcus luteus [2]) | diameter of the inhibition zone (DIZ) (Escherichia coli) | zone of inhibition at 50000 µg/mL (Staphylococcus aureus) [mm] | diameter of the inhibition zone (DIZ) (Acinetobacter johnsonii) | zone of inhibition at 50000 µg/mL (Bacillus mycoides) [mm] | zone of inhibition at 50000 µg/mL (Bacillus subtilis) [mm] | diameter of the inhibition zone (DIZ) (Penicillium chrysogenum) | zone of inhibition at 50000 µg/mL (Bacillus) [mm] | diameter of the inhibition zone (DIZ) (Candida tropicalis) | MIC [3] [µM] | diameter of the inhibition zone (DIZ) (Bacillus mycoides) | zone of inhibition at 50000 µg/mL (Micrococcus luteus [1]) [mm] | zone of inhibition at 50000 µg/mL (Micrococcus luteus [2]) [mm] | zone of inhibition at 50000 µg/mL (Acinetobacter johnsonii) [mm] | zone of inhibition at 50000 µg/mL (Candida tropicalis) [mm] | zone of inhibition at 50000 µg/mL (Priestia megaterium) [mm] | further results
CC[C@H](CO)NC(=O)C(C)(C)C | inactive | 16 | inactive | inactive | inactive | inactive | 15 | inactive | 11 | 15 | inactive | 11 | inactive | 28.9 (≈ 5 µg/mL) | – | – | – | – | – | – | –
CC[C@H](CO)NC(=O)c1ccc2ccccc2c1 | inactive | – | inactive | inactive | inactive | inactive | – | inactive | – | – | inactive | – | inactive | > 20.6 | inactive | – | – | – | – | – | diameter of the inhibition zone (DIZ) (Bacillus cereus): inactive; diameter of the inhibition zone (DIZ) (Staphylococcus aureus): inactive; diameter of the inhibition zone (DIZ) (Bacillus subtilis): inactive; diameter of the inhibition zone (DIZ) (Bacillus): inactive
CC[C@H](CO)N(Cc1ccccc1)Cc1ccccc1 | inactive | 11 | inactive | – | – | inactive | 11 | – | – | – | inactive | 11 | – | > 18.6 | inactive | 12 | 12 | 11 | 10 | – | diameter of the inhibition zone (DIZ) (Bacillus subtilis): inactive
CC[C@H](CO)NCc1ccc2ccc3cccc4ccc1c2c34 | – | 14 | – | – | – | inactive | 13 | – | 15 | 14 | – | 30 | – | 16.5 (≈ 5 µg/mL) | – | 13 | 14 | 14 | 40 | 13 | zone of inhibition at 50000 µg/mL (Saccharomyces cerevisiae): 35 mm; zone of inhibition at 50000 µg/mL (Penicillium chrysogenum): 14 mm
CC[C@H](CO)NC(=O)c1cccc2ccccc12 | inactive | – | inactive | inactive | inactive | inactive | – | inactive | – | – | inactive | – | inactive | > 20.6 | inactive | – | – | – | – | – | diameter of the inhibition zone (DIZ) (Bacillus cereus): inactive; diameter of the inhibition zone (DIZ) (Staphylococcus aureus): inactive; diameter of the inhibition zone (DIZ) (Bacillus subtilis): inactive; diameter of the inhibition zone (DIZ) (Bacillus): inactive
CC[C@H](CO)NC(=O)Nc1cccc2ccccc12 | inactive | – | inactive | inactive | inactive | inactive | – | inactive | – | – | inactive | – | inactive | > 19.4 | inactive | – | – | – | – | – | diameter of the inhibition zone (DIZ) (Bacillus cereus): inactive; diameter of the inhibition zone (DIZ) (Staphylococcus aureus): inactive; diameter of the inhibition zone (DIZ) (Bacillus subtilis): inactive; diameter of the inhibition zone (DIZ) (Bacillus): inactive
CC[C@H](CO)N1C(=O)C=C(C)C1=O | – | 28 | – | – | – | – | 20 | – | 24 | 21 | – | 23 | – | 27.3 (≈ 5 µg/mL) | – | 21 | 22 | 21 | 20 | 20 | zone of inhibition at 50000 µg/mL (Saccharomyces cerevisiae): 21 mm; zone of inhibition at 50000 µg/mL (Escherichia coli): 32 mm; zone of inhibition at 50000 µg/mL (Penicillium chrysogenum): 25 mm
CC[C@H](CO)Nc1cccc(Br)n1 | – | 19 | – | – | – | – | 14 | – | 13 | 13 | – | 17 | – | 20.4 (≈ 5 µg/mL) | – | 17 | 18 | 14 | 25 | 15 | zone of inhibition at 50000 µg/mL (Saccharomyces cerevisiae): 10 mm; zone of inhibition at 50000 µg/mL (Escherichia coli): 17 mm; zone of inhibition at 50000 µg/mL (Penicillium chrysogenum): 17 mm
CC[C@H](CO)NCc1ccccc1O | inactive | 14 | – | – | – | inactive | 12 | – | 14 | 17 | – | 11 | inactive | 25.6 (≈ 5 µg/mL) | – | 12 | 11 | 13 | – | 12 | zone of inhibition at 50000 µg/mL (Penicillium chrysogenum): 12 mm
CC[C@H](CO)NC(c1ccccc1)(c1ccccc1)c1ccccc1 | inactive | – | inactive | inactive | inactive | inactive | – | inactive | – | 12 | inactive | – | inactive | > 15.1 | inactive | – | – | – | – | – | diameter of the inhibition zone (DIZ) (Bacillus cereus): inactive; diameter of the inhibition zone (DIZ) (Staphylococcus aureus): inactive; diameter of the inhibition zone (DIZ) (Bacillus): inactive
CC[C@H](CO)Nc1ncccn1 | inactive | 12 | inactive | inactive | inactive | inactive | – | inactive | – | – | inactive | – | inactive | > 29.9 | inactive | – | – | – | – | – | diameter of the inhibition zone (DIZ) (Staphylococcus aureus): inactive; diameter of the inhibition zone (DIZ) (Bacillus subtilis): inactive; diameter of the inhibition zone (DIZ) (Bacillus): inactive
CC[C@H](CO)NCc1cccc2ccccc12 | – | 15 | – | – | – | – | 16 | – | 18 | 17 | – | 18 | – | 21.8 (≈ 5 µg/mL) | – | 13 | 17 | 20 | 30 | 10 | zone of inhibition at 50000 µg/mL (Saccharomyces cerevisiae): 32 mm; zone of inhibition at 50000 µg/mL (Escherichia coli): 28 mm; zone of inhibition at 50000 µg/mL (Penicillium chrysogenum): 22 mm
CC[C@H](CO)NCc1ccc(-c2ccccc2)cc1 | – | 15 | – | – | – | – | 20 | – | 18 | 18 | – | 18 | – | > 19.6 | – | 17 | 17 | 20 | 18 | 19 | zone of inhibition at 50000 µg/mL (Saccharomyces cerevisiae): 18 mm; zone of inhibition at 50000 µg/mL (Escherichia coli): 28 mm; zone of inhibition at 50000 µg/mL (Penicillium chrysogenum): 40 mm
